The source made the active and inactive calls. The rule behind the calls is not given here.
Assays:
HeLa [1] = test: Cell cycle arrest in human HeLa cells assessed as accumulation at G2/M phase after 24 hrs by propidium iodide staining-based flow cytometry; format: functional
How it was run: (§1)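 Jurkat, HT-29 and HeLa cells in exponential growth (5 × 10^5 cells) treated 24 h at a range of concentrations. Fixed in ice-cold 70% ethanol, lysed with buffer containing RNase A and 0.1% Triton X-100, stained with propidium iodide. DNA content read by flow cytometry and the percentage of cells per cycle phase derived from DNA histograms.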

[2] = Inhibition of bovine brain tubulin polymerization after 20 mins by turbidimetric analysis; design: species or system Bos taurus
How it was run: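 Bovine brain tubulin (10 μM) preincubated with varying compound concentrations in glutamate buffer at 30 °C, chilled to 0 °C, 0.4 mM GTP added, then warmed to 30 °C in a recording spectrophotometer.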

[3] = Cytotoxicity against human A549-T12 cells after 72 hrs by MTT assay; format: functional, cell-based; conditions: A549, 72 h
How it was run: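 Mean ± SE of at least three independent experiments. Resistance ratio = IC50 in resistant line/IC50 in nonresistant line.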

HeLa [4] = test: Ratio of Combretastatin A-4 IC50 to compound IC50 for human HeLa cells; format: functional
HeLa [5] = test: Induction of apoptosis in human HeLa cells assessed as phosphorylated Mcl-1 at 10 nM after 48 hrs by Western Blot analysis; format: functional, cell-based
How it was run: (§2)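 HeLa cells exposed to 10 or 100 nM for 24 or 48 h, washed in ice-cold PBS, lysed on ice 30 min, spun at 15000g at 4 °C. 20 μg protein run on 7.5–15% SDS–PAGE, blotted to PVDF, blocked overnight at 4 °C. Primary antibodies 2 h at room temperature, peroxidase secondary 60 min, ECL detection, β-actin reprobe as loading control.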

HeLa [6] = test: Induction of apoptosis in human HeLa cells assessed as decrease in unphosphorylated Mcl-1 at 10 to 100 nM after 24 hrs by Western Blot analysis; format: functional, cell-based; how it was run: as §2
HeLa [7] = test: Induction of apoptosis in human HeLa cells assessed as caspase-9 cleavage at 10 to 100 nM after 24 to 48 hrs by Western Blot analysis; format: functional, cell-based; how it was run: as §2
Jurkat [8] = test: Cytotoxicity against human Jurkat cells after 72 hrs by MTT assay; format: functional, cell-based
How it was run: (§3)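 Cells plated at 8 × 10^3 per well, 18 h at 37 °C, 5% CO2, then fresh medium with graded compound concentrations (DMSO ≤0.25%) for 72 h. Jurkat, SEM, HL-60 grown in RPMI-1640; A549, HeLa, HT-29, MCF-7 in DMEM; 10% FBS with penicillin/streptomycin. MTT viability read-out; IC50 vs 0.25% DMSO controls; mean ± SE of at least three independent experiments.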

[9] = Selectivity ratio of IC50 for human Jurkat cells to IC50 for human PHA-stimulated PBL cells; format: ADME, cell-based; conditions: Jurkat cells and PHA-stimulated PBL cells, read-out: Ratio IC50
PBL [10] = test: Cytotoxicity against human PBL cells after 72 hrs by MTT assay; format: cell-based
How it was run: (§4)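 Peripheral blood lymphocytes from healthy donors isolated on a Lymphoprep gradient and rested overnight in RPMI-1640 with 10% FBS. Nonadherent cells at 5 × 10^5 cells/mL, with 2.5 μg/mL PHA for proliferating cultures or without it for resting ones. Compound exposure 72 h, viability by MTT. Mean ± SEM of three experiments.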

HT-29 [11] = test: Ratio of Combretastatin A-4 IC50 to compound IC50 for human HT-29 cells; format: functional
LoVo [12] = test: Resistance index, ratio of IC50 for human LoVo/DX cells to IC50 for human LoVo cells; format: functional
How it was run: (§5)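 MTT viability test: 8 × 10^3 cells per well settled 18 h at 37 °C, 5% CO2, then given fresh medium with compound (from 10 mM DMSO stocks, final DMSO ≤0.25%) for 72 h. […] CEMVbl-100 is a vinblastine-selected P-gp line; LoVoDoxo is grown in Ham's F12 with 0.1 μg/mL doxorubicin. Resistance index = resistant IC50/parental IC50.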

HeLa [13] = test: Cell cycle arrest in human HeLa cells assessed as accumulation at G2/M phase at >20 nM after 24 hrs by propidium iodide staining-based flow cytometry; format: functional; how it was run: as §1
HeLa [14] = test: Induction of apoptosis in human HeLa cells assessed as early apoptotic cells at 10 to 100 nM by annexin V-FITC and propidium iodide staining-based flow cytometry; format: functional, cell-based; conditions: TDE = time-dependent effect
How it was run: (§6)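 HeLa cells treated 24 or 48 h, then co-labelled with annexin-V–FITC and propidium iodide. Flow cytometry with 488 nm excitation and emission at 525 nm (FITC) and 585 nm (PI); early apoptotic cells counted as annexin-V+/PI−. Mean ± SEM of three independent experiments.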

HeLa [15] = test: Cell cycle arrest in human HeLa cells assessed as increase in activated cdc25 level at 10 to 100 nM after 24 to 48 hrs by Western Blot analysis; format: functional, cell-based; how it was run: as §2
HT-29 [16] = test: Cytotoxicity against human HT-29 cells after 72 hrs by MTT assay; format: functional, cell-based; conditions: HT-29, 72 h
PBL [17] = test: Cytotoxicity against human PHA-stimulated PBL cells after 72 hrs by MTT assay; format: cell-based; how it was run: as §4
[18] = Cytotoxicity against human SEM cells after 72 hrs by MTT assay; format: functional, cell-based; how it was run: as §3
[19] = Cytotoxicity against human LoVo/DX cells after 72 hrs by MTT assay; format: functional, cell-based; how it was run: as §5
Jurkat [20] = test: Cell cycle arrest in human Jurkat cells assessed as accumulation at G2/M phase at 20 nM after 24 hrs by propidium iodide staining-based flow cytometry; format: functional; how it was run: as §1
HeLa [21] = test: Cell cycle arrest in human HeLa cells assessed as reduction in phosphorylated cdc2 Tyr15 level at 10 to 100 nM after 24 to 48 hrs by Western Blot analysis; format: functional, cell-based; how it was run: as §2
A549 = test: Cytotoxicity against human A549 cells after 72 hrs by MTT assay; format: functional, cell-based; conditions: A549, 72 h
[22] = Antitumor activity against mouse BNL 1ME A.7R.1 cells xenografted in Balb/c mouse assessed as reduction in tumor growth at 5 mg/kg, ip QD for 7 days; format: functional; design: scale not given: the % may be the effect or the level left; conditions: route intraperitoneal
How it was run: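 Male Balb/c mice, 8 weeks old, given 10^7 syngeneic BNL 1ME A.7R.1 hepatoma cells subcutaneously in the dorsal region in 200 μL PBS. Randomised to groups of five. Dosed intraperitoneally once daily for 7 days at 5 mg/kg in 0.9% NaCl with 5% PEG 400 and 0.5% Tween 80, against vehicle and CA-4P. Tumours measured daily by caliper, V = AB2/2; body weight recorded. Mean ± SEM.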

[23] = Cytotoxicity against mouse BNL 1ME A.7R.1 cells; format: functional, cell-based
LoVo [24] = test: Cytotoxicity against human LoVo cells after 72 hrs by MTT assay; format: functional, cell-based; how it was run: as §5
HeLa [25] = test: Induction of apoptosis in human HeLa cells assessed as Mcl-1 phosphorylation at 10 to 100 nM after 24 hrs by Western Blot analysis; format: functional, cell-based; how it was run: as §2
HeLa [26] = test: Induction of apoptosis in human HeLa cells assessed as ROS production at 10 to 100 nM after 24 to 48 hrs by H2-DCFDA staining-based flow cytometry relative to control; format: functional, cell-based
How it was run: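 HeLa cells treated 24 or 48 h, then stained with H2-DCFDA or hydroethidine. ROS read by flow cytometry against untreated control. Mean ± SEM of three independent experiments.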

HeLa [27] = test: Induction of apoptosis in human HeLa cells assessed as early apoptotic cells after 24 to 48 hrs by annexin V-FITC/Propidium iodide staining-based flow cytometry; format: functional, cell-based; how it was run: as §6

COC(=O)c1sc2cc(OC)ccc2c1Nc1cc(OC)c(OC)c(OC)c1
Activity (HeLa [1]): Dose-dependent effect | IC50 [2]: 880 nM | IC50 [3]: 12.6 nM | Ratio IC50 (HeLa [4]): 2 | Activity (HeLa [5]): inactive | Activity (HeLa [6]): Active | Activity (HeLa [7]): Active | IC50 (Jurkat [8]): 1.7 nM | selectivity ratio [9]: 2000 | IC50 (PBL [10]): > 10000 nM | Ratio IC50 (HT-29 [11]): 2 | Ratio IC50 (LoVo [12]): 1.3 | Activity (HeLa [13]): >80% | Activity (HeLa [14]): tde | Activity (HeLa [15]): Active | IC50 (HT-29 [16]): 0.9 nM | IC50 (PBL [17]): > 10000 nM | IC50 [18]: 10.3 nM | IC50 [19]: 0.4 nM | Activity (Jurkat [20]): Active | Activity (HeLa [21]): Active | IC50 (A549): 8.5 nM | Activity [22]: 68.5% | IC50 [23]: 2.1 nM | IC50 (LoVo [24]): 0.3 nM | Activity (HeLa [25]): Active | Activity (HeLa [26]): Active | Activity (HeLa [27]): Dose-dependent effect
